This is an account of results in ChEMBL document CHEMBL3232837, “Synthesis and evaluation of new Hsp90 inhibitors based on a 1,4,5-trisubstituted 1,2,3-triazole scaffold” (J Med Chem, 2014).

Assay [1] deals with Heat shock protein HSP 90-alpha (Homo sapiens, UniProt P07900). The experiment in a line: Displacement of GM-FITC from full-length recombinant human Hsp90-alpha after 4 hrs by fluorescence polarization assay. A general note: In fluorescence polarisation assays a small probe gives low polarisation when free and higher when bound to something large.
Another assay deals with NCI-H460. The experiment in a line: Cytotoxicity against human NCI-H460 cells assessed as growth inhibition after 72 hrs by SRB assay. The format is functional, cell-based. The conditions noted are these: NCI-H460, 72 h. A digest of the protocol:
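NCI-H460 cells grown in RPMI-1640 with 10% heat-inactivated FBS, seeded at about 10% confluence and allowed 24 h recovery. Exposed to graded drug concentrations or solvent for 72 h. Surviving fraction measured by sulforhodamine B. IC50 is the concentration giving a 50% drop in cell number vs vehicle, from dose-response curve fitting; mean of n=4 with SD.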

Assay [2] addresses Heat shock protein HSP 90-beta (Homo sapiens) (UniProt P08238). The experiment in a line: Inhibition of HSP90 in human A431 cells overexpressing EGFR assessed as induction of HSP70 protein expression after 24 hrs by Western blot analysis. The format is cell-based. The following applies: A-431. An outline of the steps:
(§1)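 A431 cells treated 24 h after seeding for 24 h over a concentration range; 17-DMAG 0.2 µM as reference. Cells lysed in RIPA buffer with protease and phosphatase inhibitors, protein measured by Bradford. Equal protein run on SDS-PAGE and blotted to nitrocellulose, then probed for EGFR, Cdk4, Akt, Hsp70 and actin. ECL detection; densitometry normalized to β-actin. Run at least twice.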

Assay [3] shares this target. The experiment in a line: Inhibition of HSP90 in human A431 cells overexpressing EGFR assessed as downregulation of AKT protein expression after 24 hrs by Western blot analysis. The assay is classed as cell-based. The conditions noted are these: A-431. A digest of the protocol: as §1
For orientation: In western blotting, separated proteins are transferred to a membrane and probed.

Assay [4] shares this target. The experiment in a line: Inhibition of HSP90 in human A431 cells overexpressing EGFR assessed as downregulation of CDK4 protein expression after 24 hrs by Western blot analysis. The assay is classed as cell-based. The conditions noted are these: A-431. An outline of the steps:
as §1

Assay [5] has the same target. Kind of assay: Inhibition of HSP90 in human A431 cells overexpressing EGFR assessed as downregulation of EGFR protein expression after 24 hrs by Western blot analysis. The assay is classed as cell-based. The conditions noted are these: A-431. A digest of the protocol:
as §1

Heat shock protein HSP 90-beta (Homo sapiens), sequence (P08238 whole entry): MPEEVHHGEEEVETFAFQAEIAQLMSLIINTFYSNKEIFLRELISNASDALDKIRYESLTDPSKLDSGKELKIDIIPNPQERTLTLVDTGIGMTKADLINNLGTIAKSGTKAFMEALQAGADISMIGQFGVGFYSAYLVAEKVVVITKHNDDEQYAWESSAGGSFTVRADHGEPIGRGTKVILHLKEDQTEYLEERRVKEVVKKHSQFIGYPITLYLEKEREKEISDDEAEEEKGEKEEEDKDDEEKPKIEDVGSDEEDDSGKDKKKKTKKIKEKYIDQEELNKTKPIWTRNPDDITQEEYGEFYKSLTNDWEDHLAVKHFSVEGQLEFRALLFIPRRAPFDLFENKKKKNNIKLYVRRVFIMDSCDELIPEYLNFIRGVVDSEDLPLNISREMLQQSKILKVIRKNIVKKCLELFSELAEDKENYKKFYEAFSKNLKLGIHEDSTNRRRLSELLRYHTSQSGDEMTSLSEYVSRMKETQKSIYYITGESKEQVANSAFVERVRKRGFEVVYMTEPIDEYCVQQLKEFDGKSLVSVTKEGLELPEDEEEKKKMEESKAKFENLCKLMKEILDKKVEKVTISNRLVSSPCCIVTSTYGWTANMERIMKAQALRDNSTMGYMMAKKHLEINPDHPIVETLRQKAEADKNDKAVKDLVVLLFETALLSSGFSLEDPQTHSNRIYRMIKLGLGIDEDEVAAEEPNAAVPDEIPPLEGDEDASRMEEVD

As usually defined, the IC50 is the concentration that gives 50% inhibition. Regarding `CC(C)c1cc(-n2nncc2-c2ccc(CN3CCN(c4ccccc4)CC3)cc2)c(O)cc1O`, the IC50 is 36 nM in assay [1] and 520 nM in the assay on NCI-H460.
As for `CCNC(=O)c1nnn(-c2cc(C(C)C)c(O)cc2O)c1-c1ccc(CN2CCC[C@H](O)C2)cc1`, the IC50 in assay [1] was found to be 23 nM; in the assay with NCI-H460, 70 nM.
Take `CCNC(=O)c1nnn(-c2cc(C(C)C)c(OC(C)=O)cc2OC(C)=O)c1-c1ccc(CN2CCOCC2)cc1`: the inhibition result in assay [2], in assay [3], in assay [4] and in assay [5] was “Dose-dependent effect” throughout. The IC50 in assay [1] is more than 1000 nM; in the assay with NCI-H460, 6.5 nM.
As for `CCNC(=O)c1nnn(-c2cc(C(C)C)c(O)cc2O)c1-c1ccc(CNCCCN(CC)CC)cc1`, the IC50 in assay [1] was determined as 12 nM; in the assay on NCI-H460, 412 nM.
On to `CCNC(=O)c1nnn(-c2cc(C(C)C)c(O)cc2O)c1-c1ccc(CNC2CCN(C)CC2)cc1`, for which the IC50 in assay [1] is 32 nM; in the assay on NCI-H460, more than 1000 nM.
In the case of `CC(C)c1cc(-n2nncc2-c2ccc(CN3CCN(Cc4ccccc4)CC3)cc2)c(O)cc1O`, the figures for the IC50 (in assay [1]; in the assay with NCI-H460) were 27 nM and 180 nM, respectively.
As for `CC(C)c1cc(-n2nnc(C(=O)NC3CCCC3)c2-c2ccc(CN3CCOCC3)cc2)c(O)cc1O`, the inhibition entry in assay [2], in assay [3], in assay [4] and in assay [5] was “Dose-dependent effect” each time. Also, the IC50 in assay [1] is 27 nM; with NCI-H460 it was 14 nM.
In the case of `CCNC(=O)c1nnn(-c2cc(C(C)C)c(O)cc2O)c1-c1ccc(CN2CC[C@H](N(C)C)C2)cc1`, the IC50 came out at 13 nM in assay [1] and 85 nM in the assay on NCI-H460.
Regarding `CCNC(=O)c1nnn(-c2cc(C(C)C)c(O)cc2O)c1-c1ccc(Cn2ccnc2)cc1`, the IC50 in assay [1] was found to be 23 nM; in the assay with NCI-H460, 28 nM.
For `CC(C)c1cc(-n2nnc(C(=O)N[C@H](C(=O)O)C(C)C)c2-c2ccc(CN3CCOCC3)cc2)c(O)cc1O`, the IC50 in assay [1] was 181 nM; in the assay on NCI-H460, more than 1000 nM.
The matching figures for `CCNC(=O)c1nnn(-c2cc(C(C)C)c(O)cc2O)c1-c1ccc(CN2CCN(C)CC2)cc1`: less than 5 nM and 47 nM.
For `CCNC(=O)c1nnn(-c2cc(C(C)C)c(O)cc2O)c1-c1ccc(CN2CCNCC2)cc1`, in that order: less than 5 nM and 250 nM.
Regarding `CC(C)c1cc(-n2nncc2-c2ccc(CN3CCCC(O)C3)cc2)c(O)cc1O` (stereo unspecified), the IC50 in assay [1] stood at 37 nM; in the assay on NCI-H460, 45 nM.
For the molecule `CCNC(=O)c1nnn(-c2cc(C(C)C)c(O)cc2O)c1-c1ccc(CN2CCCCC2)cc1`, the inhibition result in assay [2], in assay [3], in assay [4] and in assay [5] was “Dose-dependent effect” each time. Also, the IC50 in assay [1] was 21 nM; in the assay on NCI-H460, 6 nM.
Turning to `CC(C)c1cc(-n2nncc2-c2ccc(CN3CCOCC3)cc2)c(O)cc1O`, the IC50 in assay [1] turned out to be 35 nM; with NCI-H460 it was 150 nM.
The matching figures for `CCNC(=O)c1nnn(-c2cc(C(C)C)c(O)cc2O)c1-c1ccc(CN2CCCCC2CCO)cc1` (stereo unspecified): 10 nM and 110 nM.
Turning to `CC(C)c1cc(-n2cc(-c3ccc(CN4CCN(c5ccccc5)CC4)cc3)nn2)c(O)cc1O`, the IC50 in assay [1] was 320 nM; in the assay with NCI-H460, more than 1000 nM.
For `CCNC(=O)c1nnn(-c2cc(C(C)C)c(O)cc2O)c1-c1ccc(CNC2CCCCC2)cc1`, the IC50 in assay [1] worked out at 6.8 nM; in the assay on NCI-H460 it was 15 nM.
With `CCNC(=O)c1nnn(-c2cc(C(C)C)c(O)cc2O)c1-c1ccc(CN(CC)CCO)cc1`, the IC50 is less than 5 nM in assay [1] and 56 nM with NCI-H460.
Regarding `CCNC(=O)c1nnn(-c2cc(C(C)C)c(O)cc2O)c1-c1ccc(CNCC2CCCCC2)cc1`, the inhibition result in assay [2], in assay [3], in assay [4] and in assay [5] was “Dose-dependent effect” throughout. Moreover, the concentration for half-maximal inhibition (IC50) in assay [1] is less than 5 nM; with NCI-H460, 2.1 nM.
For `CC(C)c1cc(-n2nnc(C(=O)NC3CCCCC3)c2-c2ccc(CN3CCOCC3)cc2)c(O)cc1O`, the values for the IC50 (in assay [1]; with NCI-H460) were 95 nM and 46 nM, respectively.
In the case of `CCNC(=O)c1nnn(-c2cc(C(C)C)c(O)cc2O)c1-c1ccc(CNCCN2CCOCC2)cc1`, the inhibition entry in assay [2], in assay [3], in assay [4] and in assay [5] was “Dose-dependent effect” in each case. Besides, the IC50 in assay [1] was 14.8 nM; in the assay on NCI-H460 it was 140 nM.
`CCNC(=O)c1nnn(-c2cc(C(C)C)c(O)cc2O)c1-c1ccc(CNCCN(CC)CC)cc1`: the IC50 in assay [1] was 15 nM; in the assay on NCI-H460 it was 200 nM.
Turning to `CCCCCCCNC(=O)c1nnn(-c2cc(C(C)C)c(O)cc2O)c1-c1ccc(CN2CCOCC2)cc1`, the IC50 came out at 33 nM in assay [1] and 45 nM in the assay with NCI-H460.
Turning to `CCNC(=O)c1nnn(-c2cc(C(C)C)c(O)cc2O)c1-c1ccc(CN2CCC[C@@H](O)C2)cc1`, the IC50 in assay [1] stood at 30 nM; in the assay on NCI-H460, 52 nM.
As to `CCNC(=O)c1nnn(-c2cc(C(C)C)c(O)cc2O)c1-c1ccc(CN2CCC(N(C)C)CC2)cc1`, the IC50 in assay [1] was less than 5 nM; with NCI-H460, 120 nM.
Turning to `CCNC(=O)c1nnn(-c2cc(C(C)C)c(O)cc2O)c1-c1ccc(CN(CC)CC)cc1`, the inhibition result in assay [2], in assay [3], in assay [4] and in assay [5] was “Dose-dependent effect” throughout. For the same molecule, the IC50 in assay [1] turned out to be 25 nM; in the assay with NCI-H460, 11 nM.
Consider `CC(C)c1cc(-n2cc(-c3ccc(CN4CCN(Cc5ccccc5)CC4)cc3)nn2)c(O)cc1O`, for which the IC50 in assay [1] is 295 nM; in the assay on NCI-H460, more than 1000 nM.
Turning to `CC(C)c1cc(-n2nnc(C(=O)N3CCOCC3)c2-c2ccc(CN3CCOCC3)cc2)c(O)cc1O`, the IC50 is 270 nM in assay [1] and more than 1000 nM in the assay with NCI-H460.
For `CCNC(=O)c1nnn(-c2cc(C(C)C)c(O)cc2O)c1-c1ccc(CN2CCCC2)cc1`, in that order: less than 5 nM and 3 nM.
`CC(C)c1cc(-n2nnc(C(=O)NCCCl)c2-c2ccc(CN3CCOCC3)cc2)c(O)cc1O`: the IC50 in assay [1] came out at 17 nM; with NCI-H460 it was 4.3 nM.
